According to ChEMBL document CHEMBL1123253, “Design and synthesis of a potent and specific renin inhibitor with a prolonged duration of action in vivo” (J Med Chem, 1986):
Non-standard residues stand in square brackets, D forms with d. Residues, ends and D or L forms follow the SMILES beside them. ξ: configuration not given here. *: point of attachment. Sta = CC(C)C[C@H](N)[C@@H](O)CC(=O)O; NMeH = CN[C@@H](Cc1c[nH]cn1)C(=O)O; NHCH2(2-pyridyl) = c1ccc(CN*)nc1; NMeF = CN[C@@H](Cc1ccccc1)C(=O)O; αMeF = C[C@](N)(Cc1ccccc1)C(=O)O; ξαMeF = CC(N)(Cc1ccccc1)C(=O)O; Boc = CC(C)(C)OC(=O)*

Target: T1, Renin (Homo sapiens, UniProt P00797)
T1 sequence (P00797 whole entry): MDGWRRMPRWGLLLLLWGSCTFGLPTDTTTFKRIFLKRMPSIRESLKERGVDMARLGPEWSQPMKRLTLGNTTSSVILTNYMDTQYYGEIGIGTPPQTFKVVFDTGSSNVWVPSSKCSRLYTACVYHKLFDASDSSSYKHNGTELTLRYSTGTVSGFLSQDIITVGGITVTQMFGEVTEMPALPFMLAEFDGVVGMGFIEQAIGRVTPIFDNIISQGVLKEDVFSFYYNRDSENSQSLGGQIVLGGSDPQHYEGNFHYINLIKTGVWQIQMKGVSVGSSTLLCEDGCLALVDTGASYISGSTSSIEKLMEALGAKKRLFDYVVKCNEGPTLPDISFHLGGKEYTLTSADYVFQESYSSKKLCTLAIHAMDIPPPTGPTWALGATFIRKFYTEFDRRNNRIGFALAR
Experiment: Inhibition of human plasma renin
Type: cell-free
How it was run: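 Lyophilized human plasma with 0.1% EDTA as renin source. Plasma is combined with phenylmethylsulfonyl fluoride, maleate buffer pH 6.0 and inhibitor in 1% Tween 80/water, then incubated 90 min at 37 °C. Angiotensin I measured by radioimmunoassay. Percent inhibition taken vs control tubes; IC50 estimated graphically from 3–4 concentrations on a semilog plot.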

IC50 [nM] | Compound
68 | CC[C@H](C)[C@H](NC(=O)[C@@H](NC[C@H](CC(C)C)NC(=O)[C@H](Cc1c[nH]cn1)N(C)C(=O)[C@H](Cc1ccccc1)NC(=O)[C@@H]1CCCN1C(=O)OC(C)(C)C)C(C)C)C(=O)NCc1ccccn1
450 | CC[C@H](C)[C@H](NC(=O)[C@@H](NC[C@H](CC(C)C)NC(=O)[C@H](Cc1c[nH]cn1)N(C)C(=O)[C@H](Cc1ccccc1)NC(=O)OC(C)(C)C)C(C)C)C(=O)NCc1ccccn1
0.65 | CC[C@H](C)[C@H](NC(=O)[C@@H](C[C@H](O)[C@H](CC(C)C)NC(=O)[C@H](Cc1c[nH]cn1)N(C)C(=O)[C@H](Cc1ccccc1)NC(=O)OC(C)(C)C)C(C)C)C(=O)NCc1ccccn1
120 | CCC(C)C(NC(=O)CC(O)C(CC(C)C)NC(=O)C(Cc1cnc[nH]1)N(C)C(=O)C(Cc1ccccc1)NC(=O)OC(C)(C)C)C(=O)NCc1ccccn1 (stereo not drawn)
24 | CC[C@H](C)[C@H](NC(=O)C[C@H](O)[C@H](CC(C)C)NC(=O)[C@H](Cc1ccccc1)NC(=O)[C@H](Cc1ccccc1)NC(=O)OC(C)(C)C)C(=O)NCc1ccccn1 (Boc-FF[Sta]I-{NHCH2(2-pyridyl)})
100 | CC[C@H](C)[C@H](NC(=O)C[C@H](O)[C@H](CC(C)C)NC(=O)[C@H](Cc1ccccc1)N(C)C(=O)[C@H](Cc1ccccc1)NC(=O)OC(C)(C)C)C(=O)NCc1ccccn1 (Boc-F[NMeF][Sta]I-{NHCH2(2-pyridyl)})
> 10000 | CC[C@H](C)[C@H](NC(=O)C[C@H](O)[C@H](CC(C)C)NC(=O)[C@](C)(Cc1ccccc1)NC(=O)[C@H](Cc1ccccc1)NC(=O)OC(C)(C)C)C(=O)NCc1ccccn1 (Boc-F[αMeF][Sta]I-{NHCH2(2-pyridyl)})
190 | CC[C@H](C)[C@H](NC(=O)C[C@H](O)[C@H](CC(C)C)NC(=O)[C@H](Cc1c[nH]cn1)N(C)C(=O)[C@H](Cc1ccccc1)NC(=O)[C@@H]1CCCN1C(=O)OC(C)(C)C)C(=O)NCc1ccccn1 (Boc-PF[NMeH][Sta]I-{NHCH2(2-pyridyl)})
340 | CC[C@H](C)[C@H](NC(=O)C[C@H](O)[C@H](CC(C)C)NC(=O)[C@H](Cc1ccccc1)NC(=O)[C@H](Cc1ccccc1)N(C)C(=O)OC(C)(C)C)C(=O)NCc1ccccn1 (Boc-[NMeF]F[Sta]I-{NHCH2(2-pyridyl)})
720 | CC[C@H](C)[C@H](NC(=O)C[C@H](O)[C@H](CC(C)C)NC(=O)[C@H](Cc1c[nH]cn1)NC(=O)[C@H](Cc1ccccc1)N(C)C(=O)OC(C)(C)C)C(=O)NCc1ccccn1 (Boc-[NMeF]H[Sta]I-{NHCH2(2-pyridyl)})
6800 | CC[C@H](C)[C@H](NC(=O)C[C@H](O)[C@H](CC(C)C)NC(=O)[C@H](Cc1ccccc1)NC(=O)C(C)(Cc1ccccc1)NC(=O)OC(C)(C)C)C(=O)NCc1ccccn1 (stereo partly drawn) (Boc-[ξαMeF]F[Sta]I-{NHCH2(2-pyridyl)})

Target: T2, Cathepsin D (Bos taurus, UniProt P80209)
T2 sequence (P80209 whole entry): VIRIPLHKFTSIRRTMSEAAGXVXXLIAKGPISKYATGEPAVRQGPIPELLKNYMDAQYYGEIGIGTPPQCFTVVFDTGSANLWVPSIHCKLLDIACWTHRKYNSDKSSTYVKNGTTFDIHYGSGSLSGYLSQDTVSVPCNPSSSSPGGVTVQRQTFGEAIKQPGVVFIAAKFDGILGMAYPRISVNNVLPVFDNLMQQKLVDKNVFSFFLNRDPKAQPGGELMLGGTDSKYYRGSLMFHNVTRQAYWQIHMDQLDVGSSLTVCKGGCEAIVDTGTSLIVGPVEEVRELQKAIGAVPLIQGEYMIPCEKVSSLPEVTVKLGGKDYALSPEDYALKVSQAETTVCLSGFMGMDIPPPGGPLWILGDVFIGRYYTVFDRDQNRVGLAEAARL
Experiment: Inhibition of bovine cathepsin D

IC50 [µM] | Compound
6.3 | CC[C@H](C)[C@H](NC(=O)[C@@H](C[C@H](O)[C@H](CC(C)C)NC(=O)[C@H](Cc1c[nH]cn1)N(C)C(=O)[C@H](Cc1ccccc1)NC(=O)[C@@H]1CCCN1C(=O)OC(C)(C)C)C(C)C)C(=O)NCc1ccccn1

Target: Pepsin A (Sus scrofa, UniProt P00791)
Experiment: Inhibition of porcine pepsin
How it was run: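 Porcine pepsin with porcine hemoglobin substrate in 0.02 M KCl-HCl buffer pH 2, with compounds dissolved in buffer. Incubation 25 min at 37 °C, then perchloric acid added and acid-soluble fraction absorbance read at 280 nm.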

Sequence of Pepsin A (P00791 whole entry): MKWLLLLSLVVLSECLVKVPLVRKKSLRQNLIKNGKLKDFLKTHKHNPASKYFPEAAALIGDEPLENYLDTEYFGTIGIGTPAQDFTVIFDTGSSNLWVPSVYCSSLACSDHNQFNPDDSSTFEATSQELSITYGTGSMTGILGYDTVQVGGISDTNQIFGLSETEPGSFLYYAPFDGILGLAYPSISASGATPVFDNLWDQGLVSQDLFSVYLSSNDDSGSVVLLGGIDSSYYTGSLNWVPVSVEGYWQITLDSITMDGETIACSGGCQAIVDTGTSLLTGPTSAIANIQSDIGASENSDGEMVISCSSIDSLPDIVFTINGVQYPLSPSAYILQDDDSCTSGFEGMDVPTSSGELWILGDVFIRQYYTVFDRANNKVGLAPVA

IC50 [µM] | Compound
6.8 | CC[C@H](C)[C@H](NC(=O)[C@@H](C[C@H](O)[C@H](CC(C)C)NC(=O)[C@H](Cc1c[nH]cn1)N(C)C(=O)[C@H](Cc1ccccc1)NC(=O)[C@@H]1CCCN1C(=O)OC(C)(C)C)C(C)C)C(=O)NCc1ccccn1
